Results reported in publication PMC8213225 (Science Advances, 2021).

What was measured:
[1] = test system: 53BP1 FFR polyubiquitination; assay: In vivo ubiquitination assay of 53BP1 FFR; assay type: cell-based; settings: CPT treatment, fig. S2H
SPOP-53BP1 interaction [2] = assay: Co-IP of SPOP-53BP1 interaction after DNA damage; assay type: cell-based; settings: DNA damage by CPT
BPH1 cells = assay: Karyotype analysis, chromosome breaks; assay type: cell-based; settings: SPOP F133V-expressing BPH1 cells, CPT 1 μM for 24 hours; largely reversed by 53BP1 co-KO
53BP1 polyubiquitination = assay: In vivo ubiquitination assay of 53BP1; assay type: cell-based; settings: CPT treatment, fig. S2E
53BP1 = assay: Immunodepletion of PC-3 lysate with 53BP1 antibody; assay type: binding; settings: IR 4 Gy, 1 hour, immunodepleted five times
Procedure, shortened: (§1)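 PC-3 cells were grown in RPMI with 10% FBS, irradiated (4 Gy), and lysed 1 h later. Lysate was immunodepleted five times with antibody to L3MBTL1 or to 53BP1, with preimmune sera as control. Read-out was Western blot: SDS-PAGE, transfer to nitrocellulose, blocking in TBS (pH 7.4) with 5% nonfat milk and 0.1% Tween 20, primary antibody overnight at 4°C, secondary 1 h at room temperature.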

L3MBTL1 = assay: Immunodepletion of PC-3 lysate with L3MBTL1 antibody; assay type: binding; settings: IR 4 Gy, 1 hour, immunodepleted five times
Procedure, shortened: as §1

SPOP-53BP1 interaction [3] = assay: Co-IP of SPOP-53BP1 interaction in 293T cells with kinase inhibitors and IR; assay type: cell-based; settings: IR for 1 hour
Procedure, shortened: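 293T cells (DMEM, 10% FBS) transiently transfected with tagged constructs by lipofection, pretreated with kinase inhibitors (DMSO vehicle), then irradiated and harvested 1 h later. Lysed in BC100 buffer 24 h post-transfection; FLAG-tagged proteins pulled down on anti-FLAG M2 agarose, HA-tagged with anti-HA plus protein A/G beads, overnight at 4°C. Immunoblot on nitrocellulose with ECL detection.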

[4] = biological target: SPOP MATH domain (residues 28 to 164) D140G (human, UniProt O43791 28-164, D140G); assay: crystal structure
Chain of SPOP MATH domain (residues 28 to 164) D140G (O43791 28-164 D140G): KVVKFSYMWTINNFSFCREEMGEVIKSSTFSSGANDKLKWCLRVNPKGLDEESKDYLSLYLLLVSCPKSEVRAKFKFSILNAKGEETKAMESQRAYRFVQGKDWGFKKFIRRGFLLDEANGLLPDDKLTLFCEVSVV

CC[C@@]1(O)C(=O)OCc2c1cc1n(c2=O)Cc2cc3ccccc3nc2-1 [CPT, camptothecin]
effect on SPOP-increased 53BP1 FFR polyubiquitination [1]: this effect was enhanced by CPT treatment | effect on SPOP-53BP1 interaction (SPOP-53BP1 interaction [2]): markedly enhanced | number of intrachromosomal breaks per cell (BPH1 cells): marked increase in the number of intrachromosomal breaks per cell | effect on SPOP-induced polyubiquitination of 53BP1 (53BP1 polyubiquitination): enhanced SPOP-induced polyubiquitination of 53BP1

NPL4: valosin-containing protein/p97 cofactor NPL4
fraction of NPL4 bound to 53BP1 (53BP1): approximately 10% | fraction of NPL4 bound to L3MBTL1 (L3MBTL1): approximately 33%

O=c1cc(-c2cccc3c2Sc2ccccc2S3)oc(N2CCOCC2)c1 [ATM kinase inhibitor]
effect on SPOP-53BP1 interaction (SPOP-53BP1 interaction [3]): attenuated the SPOP-53BP1 interaction

PATPTASSSSSTTPT (peptide, UniProt Q12888 1636-1650, looked up) [53BP1 SBM synthetic peptide (residues 1636 to 1650)]
binding result [4]: binds
